In general, inhibition in vivo refers to the change of the read-out against control, counted positive when it falls. As usually defined, the half-life is the time needed for the level to fall by half in the phase considered. Usually Tmax stands for the time at which the peak concentration occurs. Usually Cmax stands for the highest concentration seen after dosing. The term AUC(0-t) denotes the area under the concentration-time curve up to a stated or last time point. High values mean more exposure, low ones less exposure. A word on the CL/F: it is the apparent clearance, not corrected for the fraction that reaches the circulation.

From ChEMBL document CHEMBL3352430, “4-Aminopyridyl-based CYP51 inhibitors as anti-Trypanosoma cruzi drug leads with improved pharmacokinetic profile and in vivo potency” (J Med Chem, 2014) come the findings set out here.

The test system of data set [1] is Intestine. As to the kind of experiment: Drug uptake in mouse intestine at 50 mg/kg, po in 20% HP-beta-CD measured at 8 hrs post dose. The class given is ADME, organism-based. On the set-up: dose 50 mg/kg, route oral. The settings on record: in vivo. The gist of the method:
(§1)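 Female Swiss Webster mice, 8 weeks old, given a single 50 mg/kg oral gavage dose in 20% HPβCD or 20% Kolliphor. Tissues taken from three mice at 2 and 8 h post dose. Homogenized by probe sonication in PBS (1:4 w/v), protein precipitated with acetonitrile, and compound measured by LC-MS/MS in μM.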

In data set [2] the test system is Liver. In words: Drug uptake in mouse liver at 50 mg/kg, po in 20% Kolliphor measured at 8 hrs post dose. The class given is ADME, organism-based. On the set-up: dose 50 mg/kg, route oral. The settings on record: in vivo. The gist of the method:
as §1

In data set [3] the test system is Lung. In words: Drug uptake in mouse lung at 50 mg/kg, po in 20% Kolliphor measured at 8 hrs post dose. Set-up: dose 50 mg/kg, route oral. It counts as ADME, organism-based. The settings on record: in vivo. The gist of the method:
as §1

The subject of data set [4] is Heart. In words: Drug uptake in mouse heart at 50 mg/kg, po in 20% Kolliphor measured at 8 hrs post dose. It counts as ADME, organism-based. On the set-up: dose 50 mg/kg, route oral. The settings on record: in vivo. A digest of the protocol: as §1
The nature of data set [5]: Drug uptake in mouse fat at 50 mg/kg, po in 20% Kolliphor measured at 8 hrs post dose. The class given is ADME, organism-based, Adipose tissue. Set-up: dose 50 mg/kg, route oral. The settings on record: in vivo. The gist of the method:
as §1

Data set [6] in a line: Drug uptake in mouse skeletal muscle at 50 mg/kg, po in 20% Kolliphor measured at 8 hrs post dose. The class given is ADME, organism-based, Muscle tissue. Set-up: dose 50 mg/kg, route oral. The settings on record: in vivo. The gist of the method:
as §1

Data set [7] relates to Liver. In words: Drug uptake in mouse liver at 50 mg/kg, po in 20% HP-beta-CD measured at 8 hrs post dose. The settings on record: in vivo. Set-up: dose 50 mg/kg, route oral. The class given is ADME, organism-based. A digest of the protocol:
as §1

Data set [8] has as its system Lung. In words: Drug uptake in mouse lung at 50 mg/kg, po in 20% HP-beta-CD measured at 8 hrs post dose. The settings on record: in vivo. On the set-up: dose 50 mg/kg, route oral. The class given is ADME, organism-based. The gist of the method: as §1
Data set [9] concerns Heart. As to the kind of experiment: Drug uptake in mouse heart at 50 mg/kg, po in 20% HP-beta-CD measured at 8 hrs post dose. Set-up: dose 50 mg/kg, route oral. It counts as ADME, organism-based. The settings on record: in vivo. The gist of the method: as §1
Data set [10] can be described thus: Drug uptake in mouse fat at 50 mg/kg, po in 20% HP-beta-CD measured at 8 hrs post dose. The class given is ADME, organism-based, Adipose tissue. Set-up: dose 50 mg/kg, route oral. The settings on record: in vivo. The gist of the method: as §1
Data set [11] is described as follows: Drug uptake in mouse skeletal muscle at 50 mg/kg, po in 20% HP-beta-CD measured at 8 hrs post dose. The settings on record: in vivo. On the set-up: dose 50 mg/kg, route oral. The class given is ADME, organism-based, Muscle tissue. The gist of the method: as §1
The test system of data set [12] is Trypanosoma cruzi. As to the kind of experiment: Antitrypanosomal activity against Trypanosoma cruzi Y luc infected in mouse assessed as inhibition of parasitemia at 25 mg/kg, po bid in 20% Kolliphor administered for 4 consecutive days starting on day 3 of infection measured on day 7 post infection relative to vehicle-treated control. The class given is functional. The gist of the method:
(§2)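 Female Swiss Webster mice, 8 weeks old, infected ip with 10^5 T. cruzi Y luc trypomastigotes. Only mice with detectable luminescence on day 3 were treated. Compound given by oral gavage bid for four days, as a suspension in 20% HPβCD or a solution in 20% Kolliphor, five mice per group. Vehicle group and benznidazole 50 mg/kg served as controls. On day 7, mice were injected ip with 150 mg/kg d-luciferin and imaged after 5 min under isoflurane. Percent inhibition calculated against untreated mice; two-tailed paired t test.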

Data set [13] concerns Trypanosoma cruzi. In words: Antitrypanosomal activity against Trypanosoma cruzi Y luc infected in mouse assessed as inhibition of parasitemia at 50 mg/kg, po bid in 20% Kolliphor administered for 4 consecutive days starting on day 3 of infection measured on day 7 post infection relative to vehicle-treated control. The class given is functional. The gist of the method:
as §2

For data set [14], the system named is Liver microsome. As to the kind of experiment: Half life in rat liver microsomes. The class given is ADME.
Data set [15] relates to C2C12. In words: Cytotoxicity against mouse C2C12 cells up to 10 uM. The class given is cell-based. A digest of the protocol: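 Mouse C2C12 myoblasts infected with T. cruzi CA-I/72, then exposed at 24 h postinfection to compound at 10 μM down to 5 pM in 5-fold steps for 72 h at 37 °C. Cells fixed in paraformaldehyde, stained with DAPI and scored by automated imaging. Triplicate wells; uninfected and infected untreated wells as controls.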

In data set [16] the test system is Intestine. As to the kind of experiment: Drug uptake in mouse intestine at 50 mg/kg, po in 20% Kolliphor measured at 8 hrs post dose. On the set-up: dose 50 mg/kg, route oral. The settings on record: in vivo. The class given is ADME, organism-based. The gist of the method: as §1
The subject of data set [17] is Trypanosoma cruzi. As to the kind of experiment: Antitrypanosomal activity against Trypanosoma cruzi Y luc infected in mouse assessed as inhibition of parasitemia at 40 mg/kg, ip bid in 60% DMSO administered for 4 consecutive days starting on day 3 of infection measured on day 7 post infection relative to vehicle-treated control.
The subject of data set [18] is Liver microsome. In words: Half life in human liver microsomes. It counts as ADME. (In general: Liver microsomes are a subcellular fraction often used to study metabolism.)
In data set [19] the test system is Liver. As to the kind of experiment: Half life in mouse liver microsomes. It counts as ADME.
A short description of data set [20]: Half life in mouse at 50 mg/kg, po in 20% Kolliphor. The class given is ADME, organism-based. Set-up: dose 50 mg/kg, route oral. The settings on record: in vivo. A digest of the protocol:
(§3)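 Female Swiss Webster mice, 8 weeks old, given one oral gavage dose of 50 mg/kg as a 10 mg/mL preparation in the named vehicle (20% HPβCD suspension or 20% Kolliphor). Plasma sampled at about 0.25, 0.5, 1, 2, 4, 6, 8, 12 and 24 h, n = 3 per time point. Protein precipitated with 5 volumes acetonitrile, filtered, then LC-MS/MS. Values are averages of three mice.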

Data set [21] can be described thus: Tmax in mouse at 50 mg/kg, po in 20% Kolliphor. It counts as ADME, organism-based. On the set-up: dose 50 mg/kg, route oral. The settings on record: in vivo. The gist of the method: as §3
Data set [22] in a line: Cmax in mouse at 50 mg/kg, po in 20% Kolliphor. It counts as ADME, organism-based. On the set-up: dose 50 mg/kg, route oral. The settings on record: in vivo. The gist of the method: as §3
A short description of data set [23]: AUClast in mouse at 50 mg/kg, po in 20% Kolliphor. The class given is ADME, organism-based. Set-up: time 0 - last, dose 50 mg/kg, route oral. The settings on record: plasma. The gist of the method:
as §3

Data set [24] is described as follows: Clearance in mouse at 50 mg/kg, po in 20% Kolliphor. It counts as ADME, organism-based. On the set-up: dose 50 mg/kg, route oral. The settings on record: in vivo. A digest of the protocol:
as §3

Consider `O=C(N[C@H](Cc1c[nH]c2ccccc12)C(=O)Nc1ccncc1)c1ccc(-c2cccc(F)c2)cc1F`, for which the Drug uptake result in data set [1], in data set [2], in data set [3], in data set [4], in data set [5] and in data set [6] was “Active” each time. Moreover, the Drug uptake result in data set [7], in data set [8], in data set [9], in data set [10], in data set [11] and in [16] was “Active” throughout. Also, in data set [12], the inhibition in vivo at 25 mg/kg worked out at 47.4%. In addition, the inhibition in vivo at 50 mg/kg in [13] came out at 71.3%. In [14], the t1/2 amounted to 20 min. Further, the Activity entry in [15] is on record as “Non-toxic”. Besides, the inhibition in vivo at 40 mg/kg in [17] was determined as 51.6%.
Turning to `CC(=O)N1CCN(c2ccc(C(=O)N[C@H](Cc3c[nH]c4ccccc34)C(=O)Nc3ccncc3)c(F)c2)CC1`, the Drug uptake result in data set [1], in data set [2], in [3], in [4], in data set [5] and in data set [6] was “Active” each time. In addition, the Drug uptake entry in [7], in [8], in data set [9], in data set [10], in data set [11] and in data set [16] was “Active” throughout. The figures for the t1/2 in data set [18], in data set [14] and in data set [19] were 64 min, 18 min and 13 min, respectively. Moreover, in [15], the Activity result was “Non-toxic”. Also, in data set [17], the inhibition in vivo at 40 mg/kg amounted to 52%.
For `O=C(N[C@H](Cc1c[nH]c2ccccc12)C(=O)Nc1ccncc1)c1ccc(N2CCN(c3cccc(Cl)c3)CC2)cc1F`, the Drug uptake entry in [1], in data set [2], in data set [3], in [4], in data set [5] and in data set [6] was “Active” throughout. Also, the Drug uptake entry in data set [7], in [8], in data set [9], in data set [10], in data set [11] and in data set [16] was “Active” throughout. Also, in data set [12], the inhibition in vivo at 25 mg/kg was 73.6%. Also, the inhibition in vivo at 50 mg/kg in data set [13] is 97.6%. Moreover, the t1/2 in [14] is given as 21 min; in [19] it was 33 min. In data set [15], the Activity entry was “Non-toxic”.
As to `O=C(N[C@H](Cc1c[nH]c2ccccc12)C(=O)Nc1ccncc1)c1ccc(-c2ccc(OCc3ccc(F)cc3)c(F)c2)cc1F`, the Drug uptake entry in data set [1], in data set [2], in data set [3], in data set [4], in data set [5] and in data set [6] was “Active” each time. Also, the Drug uptake entry in [7], in [8], in data set [9], in data set [10], in [11] and in [16] was “Active” each time. In addition, the inhibition in vivo at 25 mg/kg in data set [12] came to 75.6%. Moreover, the t1/2 was found to be 15 min in data set [18], 39 min in [14] and 67 min in [19]. Moreover, the Activity entry in data set [15] is given as “Non-toxic”. In [17], the inhibition in vivo at 40 mg/kg turned out to be 96.9%.
For the compound `O=C(N[C@H](Cc1c[nH]c2ccccc12)C(=O)Nc1ccncc1)c1ccc(-c2ccc(F)c(F)c2)cc1F`, the Drug uptake result in data set [1], in data set [2], in [3], in data set [4], in data set [5] and in data set [6] was “Active” in each case. Further, the Drug uptake result in data set [7], in data set [8], in data set [9], in data set [10], in [11] and in data set [16] was “Active” each time. Also, the inhibition in vivo at 25 mg/kg in data set [12] amounted to 41.5%. Also, the inhibition in vivo at 50 mg/kg in data set [13] worked out at 78.5%. Moreover, the Activity entry in [15] is “Non-toxic”. The compound further had a half-life in data set [20] of 197 min. Also, the time to peak (Tmax) in data set [21] was determined as 120 min. Also, in data set [22], the peak concentration (Cmax) was found to be 3.71 µM. In [23], the area under the curve AUC(0-t) worked out at 32.5 µM·h. In addition, the apparent clearance (CL/F) in data set [24] came out at 53.8 mL/min/kg. The inhibition in vivo at 40 mg/kg in [17] was 83.6%.
For `O=C(N[C@H](Cc1c[nH]c2ccccc12)C(=O)Nc1ccncc1)c1ccc(-c2cc(F)ccc2F)cc1F`, the Drug uptake result in data set [1], in [2], in [3], in [4], in [5] and in [6] was “Active” each time. The Drug uptake entry in data set [7], in [8], in [9], in data set [10], in [11] and in data set [16] was “Active” in each case. Also, the inhibition in vivo at 25 mg/kg in data set [12] was found to be 72.2%. The Activity entry in data set [15] was “Non-toxic”. In addition, the inhibition in vivo at 40 mg/kg in data set [17] was 35.4%.
